Test results from PMC2812024 (Journal of medicinal chemistry, 2008).
Where two headings read alike, the source gives them in different places. Where a SMILES comes first, the peptide text is derived from it. [ ]: non-standard residue; d: D form. The star is where a group is joined. Dmt = Cc1cc(O)cc(C)c1C[C@H](N)C(=O)O; Tic = O=C(O)[C@@H]1Cc2ccccc2CN1; NHBn = c1ccc(CN*)cc1

What was measured:
[1] = molecular target: T1, δ-opioid receptor (Mus musculus, UniProt P32300); conditions: ref Balboni et al.[5], cited from earlier work
[2] = molecular target: μ-opioid receptors (Rattus norvegicus, UniProt P33535); conditions: read-out: Receptor affinity Ki^μ; reference compounds; ref Balboni et al.[5]; cited from earlier work
[3] = molecular target: T2, μ-opioid receptor (Cavia porcellus, UniProt P97266); conditions: read-out: GPI IC50; μ agonism; ref Balboni et al.[5]; cited from earlier work
[4] = molecular target: δ-opioid receptors (Rattus norvegicus, UniProt P33533); conditions: ref Balboni et al.[5], cited from earlier work; for Ki: read-out: Receptor affinity Ki^δ, reference compounds
[5] = molecular target: T2, μ-opioid receptor; assay: Electrically stimulated guinea-pig ileum; design: species or system guinea pigs
[6] = molecular target: T1, δ-opioid receptor; assay: Electrically stimulated mouse vas deferens; conditions: MVD
[7] = test system: mice; assay: Hot-plate test after icv injection; assay type: in vivo, Swiss-Webster mice
Summary of the method: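 Male Swiss-Webster mice (20–25 g); test compound in saline, 5 μL icv at bregma (needle 2.3–3 mm deep), placement checked after sacrifice. Latency to jump, lick or shake hind paws on a 55 °C plate at 10 min post-injection, then every 10 min; baseline 5–10 sec, cutoff 30 sec.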

[8] = Enzymatic degradation in brain homogenate; assay type: in vitro ADME; conditions: 2 h, preliminary
[9] = test system: mice; assay: Behavioural observation after icv injection; assay type: in vivo
[10] = Enzymatic degradation in plasma; assay type: in vitro ADME; conditions: 4 h, preliminary
[11] = test system: mice; assay: Tail-flick test after icv injection; assay type: in vivo, Swiss-Webster mice
Summary of the method: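 Radiant heat on the dorsal tail surface of male Swiss-Webster mice (20–25 g), with latency to tail removal timed. Baseline 2–3 sec, cutoff 8 sec. Readings start 10 min after icv test compound (5 μL saline at bregma) and repeat every 10 min.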

[12] = 10 μg/mouse icv, sc naltrindole 3 mg/kg, naloxone 10 mg/kg 20 min before

T2 sequence (P97266 whole entry, looked up): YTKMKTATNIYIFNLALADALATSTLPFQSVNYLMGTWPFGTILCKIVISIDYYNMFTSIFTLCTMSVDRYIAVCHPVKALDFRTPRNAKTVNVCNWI
Sequence of δ-opioid receptors (P33533 whole entry): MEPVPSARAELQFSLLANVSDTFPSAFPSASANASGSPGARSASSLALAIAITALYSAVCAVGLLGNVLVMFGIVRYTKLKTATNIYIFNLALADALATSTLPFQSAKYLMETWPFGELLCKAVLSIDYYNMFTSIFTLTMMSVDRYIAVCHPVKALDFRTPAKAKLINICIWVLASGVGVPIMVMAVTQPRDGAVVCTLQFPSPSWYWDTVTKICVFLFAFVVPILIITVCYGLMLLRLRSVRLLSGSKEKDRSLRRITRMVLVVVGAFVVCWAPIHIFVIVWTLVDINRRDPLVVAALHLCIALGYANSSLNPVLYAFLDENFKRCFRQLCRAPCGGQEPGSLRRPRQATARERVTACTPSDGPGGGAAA
T1 sequence (P32300 whole entry): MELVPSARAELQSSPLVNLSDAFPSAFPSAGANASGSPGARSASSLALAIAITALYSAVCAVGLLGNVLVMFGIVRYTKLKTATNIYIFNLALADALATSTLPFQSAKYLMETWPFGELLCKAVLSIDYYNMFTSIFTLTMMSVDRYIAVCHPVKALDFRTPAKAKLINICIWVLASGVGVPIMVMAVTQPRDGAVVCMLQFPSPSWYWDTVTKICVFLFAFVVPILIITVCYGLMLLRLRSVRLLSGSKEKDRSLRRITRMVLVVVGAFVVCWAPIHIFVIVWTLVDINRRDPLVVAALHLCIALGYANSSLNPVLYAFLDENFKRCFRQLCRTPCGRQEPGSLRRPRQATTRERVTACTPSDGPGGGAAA
Sequence of μ-opioid receptors (P33535 whole entry): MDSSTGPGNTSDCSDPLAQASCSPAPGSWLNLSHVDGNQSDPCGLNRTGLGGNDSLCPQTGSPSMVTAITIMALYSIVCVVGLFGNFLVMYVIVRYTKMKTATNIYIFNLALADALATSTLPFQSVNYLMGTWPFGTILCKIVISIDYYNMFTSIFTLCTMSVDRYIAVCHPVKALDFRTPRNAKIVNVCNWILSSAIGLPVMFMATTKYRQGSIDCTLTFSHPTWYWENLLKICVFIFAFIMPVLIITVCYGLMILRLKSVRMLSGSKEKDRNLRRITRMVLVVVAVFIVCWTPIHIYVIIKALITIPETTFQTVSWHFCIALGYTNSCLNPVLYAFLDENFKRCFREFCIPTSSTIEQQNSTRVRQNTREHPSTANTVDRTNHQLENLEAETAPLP

Q: Which “MVD pA2” value ([1]; δ antagonism) does the source give for H-Dmt-Tic-Gly-NH-Bzl [Compound 2] here?
A: Its value is 9.25.

Q: And the Ki [2]?
A: The Ki was 0.16 nM.

Q: What about the IC50 [3] of the same compound?
A: Its IC50 is 2.69 nM.

Q: What about the Ki [4] of the same compound?
A: Its Ki is 0.031 nM.

Q: What about the “Selectivity Ki^μ/Ki^δ” value [4] of the same compound?
A: Its value is 5.

Q: For `Cc1cc(O)cc(C)c1C[C@H](N)C(=O)N1Cc2ccccc2C[C@H]1C(=O)N[C@H](CC(=O)O)c1nc2ccccc2n1C` [Compound 11, H-Dmt-Tic-NH-(R)CH(CH2-COOH)-Bid(N^1-Me)], which IC50 [5] is on record?
A: The IC50 was over 10000 nM.

Q: Which IC50 [5] does the source give for `Cc1cc(O)cc(C)c1C[C@H](N)C(=O)N1Cc2ccccc2C[C@H]1C(=O)N[C@H](CC(=O)O)C(=O)N(C)c1ccccc1` [Compound 9, H-Dmt-Tic-D-Asp-N(Me)-Ph] here?
A: The IC50 was over 10000 nM.

Q: For `Cc1cc(O)cc(C)c1C[C@H](N)C(=O)N1Cc2ccccc2C[C@H]1C(=O)N[C@@H](CC(=O)O)C(=O)N(C)c1ccccc1` [Compound 8, H-Dmt-Tic-Asp-N(Me)-Ph], which IC50 [5] is on record?
A: The IC50 was over 10000 nM.

Q: With `Cc1cc(O)cc(C)c1C[C@H](N)C(=O)N1Cc2ccccc2C[C@H]1C(=O)N[C@@H](CC(=O)O)C(=O)NCc1ccccc1` [Compound 13, H-Dmt-Tic-Asp-NH-Bzl] (H-[Dmt]-[Tic]-Asp-NHBn) as the compound, how does the “δ antagonist activity, lower than 2” value [6] read?
A: The value was 5 fold.

Q: Which “Reversal of analgesia by naltrindole and naloxone, hot-plate test” value [7, 12] does the source give for `Cc1cc(O)cc(C)c1C[C@H](N)C(=O)N1Cc2ccccc2C[C@H]1C(=O)N[C@@H](CC(=O)O)c1nc2ccccc2n1C` [Compound 10, H-Dmt-Tic-NH-(S)CH(CH2-COOH)-Bid(N^1-Me)] here?
A: Its value is “not in the hot-plate test”.

Q: And the “Analgesic effect, hot-plate test” value ([7]; icv injection, mice, Figure 1)?
A: The value was “dose dependent analgesic effect”.

Q: And the “μ agonism relative to 4” value ([5]; GPI)?
A: Its value is 1.7 fold.

Q: What about the “Stability to enzymic degradation” value [8] of the same compound?
A: Its value is “fully stable”.

Q: What about the Convulsions ([9]; highest doses) of the same compound?
A: The Convulsions was “convulsions”.

Q: And the “Behavioural effects in mice” value ([9]; same dose)?
A: Its value is “sedated, quiet, easily handled, and moving slowly if at all”.

Q: And the “Stability to enzymic degradation” value [10]?
A: The value was “fully stable”.

Q: What about the “Reversal of analgesia by naltrindole and naloxone, tail-flick test” value [11, 12] of the same compound?
A: The value was “reversed”.

Q: What about the “Analgesic effect, tail-flick test” value ([11]; icv injection, mice, Figure 1) of the same compound?
A: Its value is “dose dependent analgesic effect”.

Q: For H-Dmt-Tic-Gly-NH-Ph [Compound 1], which IC50 ([1]; read-out: MVD IC50, δ agonism) is on record?
A: Its IC50 is 3.02 nM.

Q: What about the Ki [2] of the same compound?
A: The Ki was 0.16 nM.

Q: And the IC50 [3]?
A: The IC50 was 2.57 nM.

Q: And the Ki [4]?
A: Its Ki is 0.042 nM.

Q: What about the “Selectivity Ki^μ/Ki^δ” value [4] of the same compound?
A: Its value is 4.
